Activity calls are given as the source filed them. No cut-off for these calls is given here.
Columns and labels:
[1] = target: T1, Albumin (Homo sapiens, UniProt P02768); test: Binding affinity to human serum albumin at 293 K at pH 7.4 by fluorescence spectra analysis; assay type: ADME; conditions: isolated protein
Procedure, shortened: (§1)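 Steady-state Trp fluorescence quenching of HSA (10 μM, 0.05 M phosphate pH 7.4, excitation 295 nm) by increasing compound was run at each of three temperatures. F₀/F was fitted to the Stern–Volmer equation for KSV. Binding constant Kb and n came from the modified equation log[(F₀−F)/F] = log Kb + n log[Q].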

[2] = system: MDA-MB-231; test: Downregulation of Bcl-XL expression in human MDA-MB-231 cells at 5 to 7.5 uM after 24 hrs by Western blot analysis; assay type: functional, cell-based
Procedure, shortened: (§2)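 Cells were treated for 24 h. Lysates were made in RIPA buffer, and 40 μg protein was resolved on 10–15% SDS-PAGE and transferred to PVDF. Membranes were blocked with 5% milk and probed overnight at 4 °C with primary antibodies, then HRP secondaries. Detection was by ECL with β-actin as loading control. Blots represent three independent experiments.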

[3] = system: MDA-MB-231; test: Antimigratory activity against human MDA-MB-231 cells at 2.5 to 5 uM after 12 to 24 hrs by wound healing assay; assay type: functional, cell-based
Procedure, shortened: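 2 × 10⁵ cells were plated in six-well plates and scratched with a 200 μL tip. Debris was removed, then cells were treated (0, 1, 2.5, 5, 7.5 μM; or 0–5 μM). The wound was photographed at 0, 12 and 24 h under 100× phase contrast. Area was measured as percent wound closure versus control. Three independent experiments, mean ± SEM.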

[4] = system: MDA-MB-231; test: Antiinvasive activity against human MDA-MB-231 cells at 1 uM after 48 hrs by transwell assay; assay type: functional, cell-based
Procedure, shortened: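 Matrigel (growth factor reduced, diluted in serum-free medium) coated on 8 μm pore polycarbonate transwell membranes, set 2 h at 37 °C. 30 000 cells/well seeded in RPMI-1640 with 1% FBS plus compound; lower chamber had 10% FBS as chemoattractant. After 48 h, non-invaded cells were swabbed off and invaded cells were methanol-fixed and stained with 0.1% crystal violet. At least 10 random fields were counted and expressed versus control.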

[5] = target: T1, Albumin; test: Binding affinity to human serum albumin at 2 to 50 uM at pH 7.4 by spectroscopic analysis; assay type: ADME; conditions: isolated protein, pH 7.4, 50 µM
Procedure, shortened: (§3)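 Fatty-acid-free HSA (10 μM) in 0.05 M phosphate buffer pH 7.4 was titrated with compound from 0 to 50 μM. Trp emission was excited at 295 nm and quenching was monitored. Data were fitted to the Stern–Volmer equation and a modified log[(F₀−F)/F] versus log[Q] plot, giving Kb and n from intercept and slope.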

[6] = target: MAP kinase p38 (Homo sapiens) (UniProt O15264+Q15759+Q16539+P53778); test: Induction of p38 MAPK phosphorylation in human MDA-MB-231 cells at 5 to 7.5 uM after 24 hrs by Western blot analysis; assay type: cell-based
Procedure, shortened: (§4)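 MDA-MB-231 cells treated 24 h, then lysed in RIPA buffer. 40 μg protein run on 10–15% SDS–PAGE and transferred to PVDF. Blocked in 5% milk, probed overnight at 4 °C with primary antibodies (phospho- and total ERK1/2, JNK, p38, cleaved caspase-3), then HRP secondary. ECL detection with β-actin as loading control. Blots representative of three experiments.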

[7] = target: T1, Albumin; test: Binding affinity to human serum albumin at 2 to 50 uM at pH 7.4 by fluorescence spectra analysis; assay type: ADME; conditions: isolated protein, pH 7.4, 50 µM; procedure, shortened: as §3
[8] = system: MDA-MB-231; test: Upregulation of cleaved caspase-3 expression in human MDA-MB-231 cells at 5 to 7.5 uM after 24 hrs by Western blot analysis; assay type: functional, cell-based; procedure, shortened: as §4
[9] = target: T1, Albumin; test: Binding affinity to human serum albumin at 303 K at pH 7.4 by fluorescence spectra analysis; assay type: ADME; conditions: isolated protein; procedure, shortened: as §1
[10] = system: MDA-MB-231; test: Downregulation of CDK1 expression in human MDA-MB-231 cells at 5 to 7.5 uM after 24 hrs by Western blot analysis; assay type: functional, cell-based; procedure, shortened: as §2
[11] = system: MDA-MB-231; test: Downregulation of cyclin B expression in human MDA-MB-231 cells at 5 to 7.5 uM after 24 hrs by Western blot analysis; assay type: functional, cell-based; procedure, shortened: as §2
[12] = target: T1, Albumin; test: Binding affinity to human serum albumin at 283 K at pH 7.4 by fluorescence spectra analysis; assay type: ADME; conditions: isolated protein; procedure, shortened: as §1
[13] = target: Mitogen-activated protein kinase; ERK1/ERK2 (Homo sapiens) (UniProt P27361+P28482); test: Inhibition of ERK1/2 phosphorylation in human MDA-MB-231 cells at 5 to 7.5 uM after 24 hrs by Western blot analysis; assay type: cell-based; procedure, shortened: as §4
[14] = target: c-Jun N-terminal kinase, JNK (Homo sapiens) (UniProt P45983+P53779+P45984); test: Inhibition of SAPK/JNK phosphorylation in human MDA-MB-231 cells at 5 to 7.5 uM after 24 hrs by Western blot analysis; assay type: cell-based; procedure, shortened: as §4
[15] = system: MDA-MB-231; test: Downregulation of survivin expression in human MDA-MB-231 cells at 5 to 7.5 uM after 24 hrs by Western blot analysis; assay type: functional, cell-based; procedure, shortened: as §2
[16] = system: MDA-MB-231; test: Downregulation of Bcl-2 expression in human MDA-MB-231 cells at 5 to 7.5 uM after 24 hrs by Western blot analysis; assay type: functional, cell-based; procedure, shortened: as §2
[17] = target: Matrix metalloproteinase-9 (Homo sapiens) (UniProt P14780); test: Inhibition of MMP-9 in human MDA-MB-231 cells at 1 to 5 uM after 24 hrs by gelatin zymographic method; assay type: cell-based
Procedure, shortened: (§5)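 MDA-MB-231 cells, 1 × 10⁵ per well, treated 24 h with 0, 1, 2.5, 5 or 7.5 μM. Conditioned medium centrifuged and equal protein loaded on 8% SDS–PAGE containing 0.1% gelatin, run at 80 V. Triton X-100 washes, then developed 20 h at 37 °C in Tris-HCl pH 7.5 with NaCl, CaCl₂ and ZnCl₂. Coomassie stain, then destain.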

[18] = system: MDA-MB-231; test: Downregulation of CDC25C expression in human MDA-MB-231 cells at 5 to 7.5 uM after 24 hrs by Western blot analysis; assay type: functional, cell-based; procedure, shortened: as §2
[19] = target: T1, Albumin; test: Binding affinity to human serum albumin assessed as change in secondary structure up to 40 uM at pH 7.4 by circular dichroism spectra analysis; assay type: ADME; conditions: isolated protein
[20] = system: MDA-MB-231; test: Induction of apoptosis in human MDA-MB-231 cells assessed as PARP cleavage at 5 to 7.5 uM after 24 hrs by Western blot analysis; assay type: functional, cell-based; procedure, shortened: as §2
[21] = target: 72 kDa type IV collagenase (Homo sapiens) (UniProt P08253); test: Inhibition of MMP-2 in human MDA-MB-231 cells at 1 to 5 uM after 24 hrs by gelatin zymographic method; assay type: cell-based; procedure, shortened: as §5
72 kDa type IV collagenase (Homo sapiens), sequence (P08253 110-660 limits assumed): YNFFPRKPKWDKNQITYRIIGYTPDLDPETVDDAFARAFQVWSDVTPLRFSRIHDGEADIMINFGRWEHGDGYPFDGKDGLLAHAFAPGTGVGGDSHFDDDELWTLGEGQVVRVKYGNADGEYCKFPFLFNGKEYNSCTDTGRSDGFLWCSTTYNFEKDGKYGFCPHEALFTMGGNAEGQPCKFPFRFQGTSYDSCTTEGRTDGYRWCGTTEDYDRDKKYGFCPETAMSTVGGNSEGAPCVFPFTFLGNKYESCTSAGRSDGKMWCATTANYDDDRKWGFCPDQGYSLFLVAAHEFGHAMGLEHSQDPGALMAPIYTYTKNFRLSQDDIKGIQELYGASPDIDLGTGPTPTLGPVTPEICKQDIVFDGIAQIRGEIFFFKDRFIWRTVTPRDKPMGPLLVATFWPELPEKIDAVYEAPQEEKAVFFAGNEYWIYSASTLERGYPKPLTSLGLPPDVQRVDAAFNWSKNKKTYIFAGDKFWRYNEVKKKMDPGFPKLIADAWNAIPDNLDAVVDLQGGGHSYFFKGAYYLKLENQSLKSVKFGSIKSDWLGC

T1 sequence (P02768 whole entry): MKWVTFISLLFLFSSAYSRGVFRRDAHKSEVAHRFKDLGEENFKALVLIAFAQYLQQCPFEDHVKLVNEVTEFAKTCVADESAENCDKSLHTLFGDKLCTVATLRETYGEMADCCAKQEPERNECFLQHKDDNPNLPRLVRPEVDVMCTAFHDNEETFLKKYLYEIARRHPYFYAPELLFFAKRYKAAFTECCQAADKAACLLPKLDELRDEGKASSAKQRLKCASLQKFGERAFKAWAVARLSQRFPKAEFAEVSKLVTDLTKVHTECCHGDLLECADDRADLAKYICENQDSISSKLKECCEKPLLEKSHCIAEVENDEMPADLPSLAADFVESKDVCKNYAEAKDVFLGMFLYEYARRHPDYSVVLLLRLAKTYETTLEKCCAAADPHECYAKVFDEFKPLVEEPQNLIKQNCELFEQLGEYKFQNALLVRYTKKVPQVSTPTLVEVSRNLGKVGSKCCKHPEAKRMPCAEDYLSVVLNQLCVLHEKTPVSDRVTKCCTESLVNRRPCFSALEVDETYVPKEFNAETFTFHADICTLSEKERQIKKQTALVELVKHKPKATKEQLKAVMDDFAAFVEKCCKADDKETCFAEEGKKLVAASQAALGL
Mitogen-activated protein kinase; ERK1/ERK2 (Homo sapiens), sequence (P27361 whole entry, looked up): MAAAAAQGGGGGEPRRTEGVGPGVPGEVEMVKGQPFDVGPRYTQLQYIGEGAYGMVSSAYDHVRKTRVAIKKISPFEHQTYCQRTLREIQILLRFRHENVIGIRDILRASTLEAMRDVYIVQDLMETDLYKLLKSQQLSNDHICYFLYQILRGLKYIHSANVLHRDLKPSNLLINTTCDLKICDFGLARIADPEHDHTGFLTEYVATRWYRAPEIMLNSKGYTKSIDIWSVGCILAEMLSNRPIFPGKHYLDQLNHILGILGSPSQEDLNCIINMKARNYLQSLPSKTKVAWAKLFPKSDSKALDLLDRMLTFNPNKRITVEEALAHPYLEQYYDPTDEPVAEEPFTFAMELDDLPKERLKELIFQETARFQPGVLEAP
Mitogen-activated protein kinase; ERK1/ERK2 (Homo sapiens), sequence (P28482 whole entry, looked up): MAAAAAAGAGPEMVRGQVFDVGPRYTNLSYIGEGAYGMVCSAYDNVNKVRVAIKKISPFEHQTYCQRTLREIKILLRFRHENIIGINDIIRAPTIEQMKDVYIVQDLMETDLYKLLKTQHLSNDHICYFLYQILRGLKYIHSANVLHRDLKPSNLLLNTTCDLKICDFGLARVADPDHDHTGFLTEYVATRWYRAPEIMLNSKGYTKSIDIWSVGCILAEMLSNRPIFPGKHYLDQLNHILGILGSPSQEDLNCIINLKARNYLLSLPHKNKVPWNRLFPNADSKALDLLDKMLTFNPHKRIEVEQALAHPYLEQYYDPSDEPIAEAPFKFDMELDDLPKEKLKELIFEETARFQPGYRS
Matrix metalloproteinase-9 (Homo sapiens), sequence (P14780 whole entry): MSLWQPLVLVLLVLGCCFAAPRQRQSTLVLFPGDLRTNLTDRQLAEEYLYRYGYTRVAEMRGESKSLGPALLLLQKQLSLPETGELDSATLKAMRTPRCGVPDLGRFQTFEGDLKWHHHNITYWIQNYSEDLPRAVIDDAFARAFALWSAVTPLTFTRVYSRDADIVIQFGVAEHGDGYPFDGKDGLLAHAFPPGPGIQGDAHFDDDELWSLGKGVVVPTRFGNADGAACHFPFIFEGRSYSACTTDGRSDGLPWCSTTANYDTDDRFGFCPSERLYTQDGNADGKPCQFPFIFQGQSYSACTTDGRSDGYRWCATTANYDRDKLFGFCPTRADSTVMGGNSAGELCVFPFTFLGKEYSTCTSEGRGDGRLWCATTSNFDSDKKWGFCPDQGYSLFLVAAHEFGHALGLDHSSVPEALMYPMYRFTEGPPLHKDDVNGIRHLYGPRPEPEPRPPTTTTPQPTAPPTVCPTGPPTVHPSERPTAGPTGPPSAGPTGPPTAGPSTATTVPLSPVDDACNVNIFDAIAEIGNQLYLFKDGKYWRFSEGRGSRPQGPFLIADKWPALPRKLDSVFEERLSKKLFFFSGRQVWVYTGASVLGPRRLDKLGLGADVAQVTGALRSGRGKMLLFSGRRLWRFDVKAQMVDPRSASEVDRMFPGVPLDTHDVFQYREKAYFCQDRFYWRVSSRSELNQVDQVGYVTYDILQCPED

Kb [1]: 8.91 ×10⁴ L/mol
Activity [5]: Active
Activity [6]: Active
Activity [7]: Active
Kb [9]: 7.94 ×10⁴ L/mol
Kb [12]: 9.77 ×10⁴ L/mol
inhibition [13]: Active
inhibition [14]: Active
inhibition [17]: Active
Activity [19]: Not Active
inhibition [21]: Active
SMILES: COC(=O)c1cc2c3ccccc3[nH]c2c2cn(-c3ccc(F)cc3Cl)c[n+]12.[Cl-]
Activity [2]: Active
Activity [3]: Active
Activity [4]: Active
Activity [8]: Active
Activity [10]: Active
Activity [11]: Active
Activity [15]: Active
Activity [16]: Active
Activity [18]: Active
Activity [20]: Active

From ChEMBL document CHEMBL3425411, “Synthesis of β-Carboline-Based N-Heterocyclic Carbenes and Their Antiproliferative and Antimetastatic Activities against Human Breast Cancer Cells” (J Med Chem, 2015)
